Drawing on the array DNA melting data of Ke et al. (doi:10.1101/2024.01.08.574731), this text covers Tm and folding enthalpy for 73 sequences.

A short description of data set [1]: melting temperature; fluorescence melt of hairpins on a sequencing array, two-state fit, raised by 9.35 °C to match UV melts. As to conditions: sodium 0.088 M. The method in brief:
(§1)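 On a sequenced MiSeq flow cell, library hairpins with annealed Cy3 and quencher oligos were imaged for Cy3 fluorescence in 2.5 °C steps up to 60 °C, in 50 mM Na-HEPES pH 8.0, 25 mM NaCl. Normalisation used pre-quench Cy3 and control constructs. Bootstrapped two-state fits gave melting temperature and folding enthalpy, combined by inverse variance across four replicates and with fitted temperatures raised by 9.35 °C to match UV melts.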

Data set [2] in a line: folding enthalpy; higher = less favourable; fluorescence melt of hairpins on a sequencing array, two-state fit. To be noted: sodium 0.088 M. The method in brief:
as §1

GTGGAGCGAAAGCTTCAC (((.(((....))).))): in data set [1], the Tm was found to be 58.1 °C. The folding enthalpy in data set [2] was -35.6 kcal/mol.
On the same counts, the results for GTGGAGGGAAACCTCTAC ((.((((....)))).)) are 46.7 °C and -25.7 kcal/mol.
On the same counts, the results for GTGGAGGGAAACTTCCAC (((((.(....).))))) are 47.3 °C and -30.4 kcal/mol.
For GTGGAGTCGAAAGACCAC (((..(((....)))))) the same measures were 44.9 °C and -20.6 kcal/mol.
In the case of GTGGATCCGAAAGGACAC (((..(((....)))))), the Tm in data set [1] is 39.4 °C. Also, the folding enthalpy in data set [2] was -23.3 kcal/mol.
On the same counts, the results for GTGGATCGAAAGATGCAC (((.(((....))).))) are 55.9 °C and -45.9 kcal/mol.
On the same counts, the results for GTGGATCGAAAGATTCAC (((.(((....))).))) are 53.8 °C and -38.2 kcal/mol.
For GTGGATGAAAATCCAC ((((((....)))))) the same measures were 59.9 °C and -33.9 kcal/mol.
For GTGGATGGAAACGTCTAC ((.((.(....).)).)), in data set [1], the Tm was 32.5 °C. Further, in data set [2], the folding enthalpy is -19.8 kcal/mol.
For GTGGCAGGAAACTGCCGC (.(((((....))))).) the same measures were 61.1 °C and -18.3 kcal/mol.
For GTGGCAGGAAACTGCTAC ((.((((....)))).)) the same measures were 53.1 °C and -26.4 kcal/mol.
For GTGGCCGAAAGGCACCAC ((((((....)))..))) the same measures were 43.6 °C and -12.3 kcal/mol.
Take GTGGCCGAAAGGCCGCAC ((((((....)))..))): the Tm in data set [1] was determined as 62.9 °C. Also, in data set [2], the folding enthalpy was -9.1 kcal/mol.
For the sequence GTGGCCGAAAGGCTCCAC ((((((....)))..))), the Tm in data set [1] was determined as 39 °C. In addition, in data set [2], the folding enthalpy is -11.4 kcal/mol.
For GTGGCCGAAAGGCTGCAC ((((((....)))..))) the same measures were 46.7 °C and -12.4 kcal/mol.
In the case of GTGGCCGGAAACGGCTGC (..((((....))))..), the Tm in data set [1] was 51.9 °C. The folding enthalpy in data set [2] was -13 kcal/mol.
Consider GTGGCGCGAAAGCGCAC (((.(((....)))))), for which the Tm in data set [1] amounted to 57.6 °C. Besides, the folding enthalpy in data set [2] was -8.04 kcal/mol.
For GTGGCTACGAAAGTACAC (((..(((....)))))) the same measures were 32.9 °C and -11.3 kcal/mol.
On the same counts, the results for GTGGCTGGAAACAGCCGC (.(((((....))))).) are 63 °C and -17.4 kcal/mol.
For GTGGCTGGAAACAGCTGC (..((((....))))..) the same measures were 47.4 °C and -15.6 kcal/mol.
As for GTGGGACCGAAAGGTCAC (((..(((....)))))), the Tm in data set [1] came out at 64.2 °C. The folding enthalpy in data set [2] is -19.5 kcal/mol.
GTGGGACGAAAGTCCAC (((.(((....)))))): the Tm in data set [1] was 55.9 °C. The folding enthalpy in data set [2] was -13.2 kcal/mol.
On the same counts, the results for GTGGGACGAAAGTCGCAC (((.(((....))).))) are 66.3 °C and -38.6 kcal/mol.
On the same counts, the results for GTGGGAGGAAACTCCCAC (((((((....))))))) are 67.2 °C and -32.1 kcal/mol.
On the same counts, the results for GTGGGAGGAAACTCTCGC (.(.(((....))).).) are 37.2 °C and -30.2 kcal/mol.
GTGGGCGAAAGCCAACAC ((((((....)))..))): the Tm in data set [1] worked out at 53.5 °C. Further, the folding enthalpy in data set [2] is -15 kcal/mol.
On the same counts, the results for GTGGGCGAAAGCCACCAC ((((((....)))..))) are 47.2 °C and -12.7 kcal/mol.
For GTGGGCGAAAGCCAGCAC ((((((....)))..))) the same measures were 46.5 °C and -12.8 kcal/mol.
On the same counts, the results for GTGGGCGAAAGCCCCAC ((((((....))).))) are 60.2 °C and -11.3 kcal/mol.
As for GTGGGCGAAAGCCGTCAC ((((((....)))..))), the Tm in data set [1] turned out to be 36.9 °C. In data set [2], the folding enthalpy was -13.2 kcal/mol.
On the same counts, the results for GTGGGCGGAAACACCCAC (((((.(....).))))) are 53.1 °C and -43.3 kcal/mol.
For GTGGGCGGAAACGTCCAC ((((.((....)).)))) the same measures were 64.7 °C and -41.7 kcal/mol.
On the same counts, the results for GTGGGCGGAAACGTCCGC (.((.((....)).)).) are 54.3 °C and -25.4 kcal/mol.
For GTGGGGACGAAAGTCCAC (((..(((....)))))), the Tm in data set [1] amounted to 61.8 °C. Further, the folding enthalpy in data set [2] is -15.4 kcal/mol.
Take GTGGGGGAAACCCCAC ((((((....)))))): in data set [1], the Tm turned out to be 68 °C. For the same sequence, the folding enthalpy in data set [2] is -31.9 kcal/mol.
On the same counts, the results for GTGGGGGGAAACCCCTAC ((.((((....)))).)) are 52.2 °C and -17.8 kcal/mol.
On the same counts, the results for GTGGGGGGAAACTCCCAC (((((.(....).))))) are 56.2 °C and -35.3 kcal/mol.
On the same counts, the results for GTGGGTCGAAAGACACAC (((.(((....))).))) are 63.5 °C and -47 kcal/mol.
On to GTGGGTCGAAAGACGCAC (((.(((....))).))), for which, in data set [1], the Tm is 63.3 °C. Besides, in data set [2], the folding enthalpy was -34.3 kcal/mol.
In the case of GTGGGTGAAAACCCAC ((((((....)))))), in data set [1], the Tm stood at 67.3 °C. Besides, the folding enthalpy in data set [2] is -28.1 kcal/mol.
For GTGGGTGGAAACATCCGC (.((.((....)).)).) the same measures were 44.2 °C and -26.3 kcal/mol.
For GTGGTACCGAAAGGTCAC (((..(((....)))))) the same measures were 38.4 °C and -18.4 kcal/mol.
As for GTGGTCCGAAAGGAGCAC (((.(((....))).))), in data set [1], the Tm was 67.6 °C. In addition, in data set [2], the folding enthalpy is -34.6 kcal/mol.
On the same counts, the results for GTGGTCGAAAGACACCAC ((((((....)))..))) are 42.4 °C and -15.6 kcal/mol.
For GTGGTCGAAAGACCCAC ((((((....))).))) the same measures were 51.1 °C and -13.2 kcal/mol.
On the same counts, the results for GTGGTCGAAAGACCTCAC ((((((....)))..))) are 38 °C and -10.7 kcal/mol.
For the sequence GTGGTGCCGAAAGGCCAC (((..(((....)))))), in data set [1], the Tm is 48 °C. In data set [2], the folding enthalpy was -12.8 kcal/mol.
For GTGGTGGAAACACCAC ((((((....)))))) the same measures were 66.6 °C and -34.7 kcal/mol.
On the same counts, the results for GTGGTGGGAAACCATCAC (((.(((....))).))) are 51.2 °C and -43.1 kcal/mol.
For GTGGTGGGAAACCGCCAC ((((.((....)).)))) the same measures were 61.9 °C and -40.2 kcal/mol.
As for GTGGTTACGAAAGTACAC (((..(((....)))))), in data set [1], the Tm turned out to be 35.5 °C. The folding enthalpy in data set [2] was -20.7 kcal/mol.
On the same counts, the results for GTGGTTGGAAACAACTAC ((.((((....)))).)) are 47.8 °C and -24.8 kcal/mol.
For GTGGTTGGAAACGACTAC ((.((.(....).)).)) the same measures were 41.8 °C and -25.7 kcal/mol.
On the same counts, the results for GTGGTTGGAAACGATCAC (((.(.(....).).))) are 34.1 °C and -18 kcal/mol.
Consider GTGGTTTCGAAAGAACAC (((..(((....)))))), for which the Tm in data set [1] was 31.3 °C. In addition, in data set [2], the folding enthalpy was -15.6 kcal/mol.
On the same counts, the results for GTGTAAGAAATTACAC ((((((....)))))) are 46.1 °C and -29.2 kcal/mol.
For GTGTAAGGAAACTCACAC ((((.((....)).)))) the same measures were 32.8 °C and -16.9 kcal/mol.
On the same counts, the results for GTGTAAGGAAACTTGCAC (((.(((....))).))) are 45.1 °C and -31 kcal/mol.
Take GTGTACGAAAGTATACAC ((((((....)))..))): the Tm in data set [1] was 44.9 °C. Besides, the folding enthalpy in data set [2] was -22 kcal/mol.
On the same counts, the results for GTGTACGAAAGTATTCAC ((((((....)))..))) are 28.7 °C and -11.8 kcal/mol.
With GTGTAGGGAAACTTGCAC (((.(.(....).).))), the Tm in data set [1] amounted to 29.4 °C. In addition, the folding enthalpy in data set [2] was -17.7 kcal/mol.
On the same counts, the results for GTGTATGAAAATACAC ((((((....)))))) are 52.5 °C and -36.1 kcal/mol.
For GTGTATGGAAACATATAC ((.((((....)))).)) the same measures were 37.8 °C and -37 kcal/mol.
On the same counts, the results for GTGTATGGAAACGTACAC (((((.(....).))))) are 47.2 °C and -33.9 kcal/mol.
With GTGTCACCGAAAGGTCAC (((..(((....)))))), the Tm in data set [1] turned out to be 38.2 °C. Also, in data set [2], the folding enthalpy was -20.5 kcal/mol.
Consider GTGTCACGAAAGTGTCAC (((.(((....))).))), for which the Tm in data set [1] was determined as 53.5 °C. In data set [2], the folding enthalpy is -40.4 kcal/mol.
For GTGTCAGGAAACCGACAC (((((.(....).))))), the Tm in data set [1] was determined as 49.2 °C. Besides, in data set [2], the folding enthalpy is -42.6 kcal/mol.
On the same counts, the results for GTGTCCCGAAAGGGCAC (((.(((....)))))) are 65.2 °C and -26.1 kcal/mol.
For GTGTCCCGAAAGGGTCAC (((.(((....))).))) the same measures were 57.9 °C and -30.8 kcal/mol.
GTGTCCGAAAGGAACAC ((((((....))).))): the Tm in data set [1] was 52.8 °C. Further, in data set [2], the folding enthalpy was -30 kcal/mol.
On the same counts, the results for GTGTCCGAAAGGAAGCAC ((((((....)))..))) are 38.6 °C and -19.2 kcal/mol.
For GTGTCCGAAAGGACGCAC ((((((....)))..))) the same measures were 57.8 °C and -10.4 kcal/mol.
For the sequence GTGTCCGAAAGGAGCAC ((((((....))).))), the Tm in data set [1] is 49 °C. Further, the folding enthalpy in data set [2] is -23.9 kcal/mol.
